The source of these data is paper PMC6322912 (Biochemistry, 2018).

A word on the IC50: it is the concentration that gives 50% inhibition. The low end stands for inhibition by little substance, the high end for a need for much substance. One may read the inhibition as the drop in the measured response relative to a control, in per cent.

For one assay, the target named is T1, SAMHD1 (Homo sapiens, UniProt Q9Y3Z3). Briefly: b4NPP–SAMHD1 HTS. In kind it is biochemical. As to conditions: increasing concentrations of dGTP; normalized to no dGTP. The essentials: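 Recombinant SAMHD1 was expressed in E. coli BL21* as an MBP fusion, tag-cleaved, and purified by heparin and size-exclusion chromatography. Nucleotide was added, then 2 mM final b4NPP. A410 was read over 45 min; rates came from 0–20 min slopes, with no-enzyme baseline.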
T1 sequence (Q9Y3Z3 whole entry, the tested form may be a part): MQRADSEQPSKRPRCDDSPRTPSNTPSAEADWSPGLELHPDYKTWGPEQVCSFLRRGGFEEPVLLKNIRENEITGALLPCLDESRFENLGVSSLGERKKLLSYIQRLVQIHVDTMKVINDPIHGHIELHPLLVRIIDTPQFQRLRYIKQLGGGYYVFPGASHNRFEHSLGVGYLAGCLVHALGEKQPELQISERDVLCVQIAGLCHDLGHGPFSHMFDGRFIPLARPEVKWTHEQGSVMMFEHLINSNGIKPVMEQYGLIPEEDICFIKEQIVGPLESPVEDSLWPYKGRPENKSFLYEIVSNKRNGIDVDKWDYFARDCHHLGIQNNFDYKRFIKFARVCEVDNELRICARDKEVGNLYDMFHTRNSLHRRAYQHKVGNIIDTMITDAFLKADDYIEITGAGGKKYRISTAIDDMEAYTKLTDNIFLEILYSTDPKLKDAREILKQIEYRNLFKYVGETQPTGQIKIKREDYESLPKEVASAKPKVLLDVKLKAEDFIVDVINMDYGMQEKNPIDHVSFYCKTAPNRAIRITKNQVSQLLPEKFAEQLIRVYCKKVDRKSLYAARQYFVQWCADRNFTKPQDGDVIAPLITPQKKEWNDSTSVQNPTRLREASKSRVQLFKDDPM
Take `Nc1nc2c(ncn2[C@H]2C[C@H](O)[C@@H](COP(=O)(O)OP(=O)(O)OP(=O)(O)O)O2)c(=O)[nH]1` [dGTP]: the “Inhibition of SAMHD1-mediated b4NPP hydrolysis” value is “completely inhibited”.

For the next assay, the target named is T1, SAMHD1. Briefly: Dose–response SAMHD1 dNTPase assay. In kind it is biochemical.
Conditions: not given
Turning to `Nc1cc(-c2ccncc2)c[nH]c1=O` [Amrinone], the IC50 is under 250 µM.

Turning to `CN1C[C@H](C(=O)N[C@]2(C)O[C@@]3(O)[C@@H]4CCCN4C(=O)[C@H](Cc4ccccc4)N3C2=O)C=C2c3cccc4[nH]cc(c34)C[C@H]21` [Ergotamine], the IC50 was under 250 µM. Still for that read-out and setting: the value for `CC[C@H](c1ccc(O)cc1)[C@@H](CC)c1ccc(O)cc1` [Hexestrol] was under 250 µM. In the case of `N[C@@H](Cc1cc(I)c(Oc2cc(I)c(O)c(I)c2)c(I)c1)C(=O)O` [L-Thyroxine], the IC50 is under 250 µM.

`COC(=O)c1ccc(O)c2nc3c(C=O)c(O)cc(O)c3nc12` [Lomofungin] gave an IC50 of under 250 µM. On to `CC(C)(O)c1ccccc1CC[C@@H](SCC1(CC(=O)O)CC1)c1cccc(/C=C/c2ccc3ccc(Cl)cc3n2)c1` [Montelukast], for which the IC50 is under 250 µM.

Take `CC1=C(CC(=O)O)c2cc(F)ccc2/C1=C\c1ccc([S+](C)[O-])cc1` (stereo not shown) [Sulindac]: the IC50 is under 250 µM. The same measure, in the same setting: next, `CC1=C(/C=C/C(C)=C/C=C/C(C)=C/C(=O)O)C(C)(C)CCC1` [retinoic acid]: under 250 µM.

The assay is the same for the next values; noted with them: 150 μM dCTP substrate; tetramer preformed with 10 μM GTP and 25 μM dATPαS.
In the case of `Nc1nc2c(ncn2[C@H]2C[C@H](O)[C@@H](COP(O)(=S)OP(=O)(O)OP(=O)(O)O)O2)c(=O)[nH]1` (stereo partly drawn) [dGTPαS, deoxyguanosine triphosphate α S], the “Inhibition of preactivated SAMHD1 dCTPase activity” value is “inhibition”.

Still in this assay, the particulars now being: read-out: SAMHD1 inhibition in dose–response dNTPase assays.
As for `CCCCCOC(=O)Nc1nc(=O)n([C@@H]2O[C@H](C)[C@@H](O)[C@H]2O)cc1F` [Capecitabine], the inhibition at 500 µM was about 25%. Turning to `Nc1nc2c(ncn2CCC(CO)CO)c(=O)[nH]1` [Penciclovir], the inhibition at 500 µM is about 25%. Turning to `CC(=O)CCCCn1c(=O)c2c(ncn2C)n(C)c1=O` [Pentoxifylline], the inhibition at 500 µM was about 25%.
